Results of several laboratories.
Protocols differ between the studies behind these lines.
Target: Activin receptor type-1-like (ACVRL1, Homo sapiens, UniProt P37023)

SMILES | test | conditions | measurement | value
C[C@H](c1cccc(C#N)c1)n1cc(Cl)cc(C(N)=O)c1=N | cell-free assay, competition with immobilised ligand | 1 µM | remaining binding | 93%
COc1cc(Nc2c(C#N)cnc3cc(OCCCN4CCN(C)CC4)c(OC)cc23)c(Cl)cc1Cl | cell-free assay | 0.5 µM | remaining signal | 67.6%
CC(C)(C)c1nc(-c2cccc(NS(=O)(=O)c3c(F)cccc3F)c2F)c(-c2ccnc(N)n2)s1 | enzyme activity, inhibitor, radiometric | 1 µM | remaining activity | 75%
O=C(Nc1cnn(-c2csc(C(=O)NC3COC3)c2)c1)Nc1ccccc1Cl | enzyme activity, inhibitor | 5 µM | remaining activity | 107%
Cc1cnc(NC2CCOCC2)nc1-n1cnc(C(=O)NC(CN)c2cc(F)cc(Cl)c2)c1 (stereo not drawn) | enzyme activity, inhibitor, radiometric | 1 µM | remaining activity | 100%
CCC(=O)N[C@@H]1CC[C@H](C(=O)N(C)c2ccc(-c3nc4ccccc4o3)cc2)C1 | cell-free assay, competition with immobilised ligand | 1 µM | remaining binding | 100%
Nc1ncnc2occ(-c3ccc(NC(=O)Nc4cc(C(F)(F)F)ccc4F)cc3)c12 | cell-free assay | 20 µM | remaining signal | 100%
CC(C)(O)[C@H]1CC[C@H](Nc2ccc3ncc(-c4cccc(C(F)(F)F)c4)n3n2)CC1 | enzyme activity, inhibitor | 1 µM | remaining activity | 66.7%
CCS(=O)(=O)c1cc2cc(C[C@](O)(CC(C)(C)c3ccc(F)cc3C(N)=O)C(F)(F)F)[nH]c2cn1 | cell-free assay, competition with immobilised ligand | 1 µM | remaining binding | 100%
CNC(=O)c1cc(Oc2ccc(NC(=O)Nc3ccc(Cl)c(C(F)(F)F)c3)cc2)ccn1 | cell-free assay | 0.5 µM | remaining signal | 104%
Cc1cc(NC(=O)c2cccc3cc(-c4cccc5[nH]nc(N)c45)ccc23)ccc1F | enzyme activity, inhibitor | 0.1 µM | activity vs control | 143%
O=C(O)[C@@H]1[C@@H](Cn2nnc3ccccc3c2=O)CC[C@H]1C(=O)c1ccc(OCCC2CCOCC2)cc1 | binding, competition with immobilised ligand | 1 µM | remaining binding | 97%
O=C1NC(=O)c2cc(Nc3ccc(F)cc3)c(Nc3ccc(F)cc3)cc21 | cell-free assay | 0.5 µM | remaining signal | 95.9%
CC(=O)c1c(NS(C)(=O)=O)c2cc(-c3ccc(Cl)cc3)c(-c3ccc(Cl)cc3Cl)nc2n(C)c1=O | cell-free assay, competition with immobilised ligand | 1 µM | remaining binding | 100%
N#CCCc1ccc2c(c1)-c1[nH]c3ccc([N+](=O)[O-])cc3c1CC(=O)N2 | cell-free assay | 0.5 µM | remaining signal | 53.6%
